Measured values reported in ChEMBL document CHEMBL2331551, “TOPS-MODE model of multiplexing neuroprotective effects of drugs and experimental-theoretic study of new 1,3-rasagiline derivatives potentially useful in neurodegenerative diseases” (2013).

Experiments:
Type in all cases: functional, Neuron
[1] = Neuroprotection in Sprague-Dawley rat embryonic motor cortex neurons assessed as protection against 100 uM H2O2-induced neuronal death at 5 uM by MTT method
Summary of the method: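 Primary neurons cultured from embryonic day-19 Sprague-Dawley rat motor cortex. Cells were exposed to compound in the presence of H2O2 as the neurotoxic insult. Viability was read as MTT reduction, which reflects mitochondrial integrity and function and indicates the number of viable cells. Protection is given as mean ± SEM of at least three independent experiments.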

[2] = Neuroprotection in Sprague-Dawley rat embryonic motor cortex neurons at 5 uM by MTT method
Summary of the method: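 Cultured neurons from embryonic day-19 Sprague-Dawley rat motor cortex, with compound alone and no neurotoxic agent added. Viability measured by MTT reduction, read as mitochondrial functional activity and number of cells present in culture. Neuroprotection expressed as % (NP), mean ± SEM of at least three independent experiments.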

[3] = Neuroprotection in Sprague-Dawley rat embryonic motor cortex neurons assessed as protection against 100 uM glutamate-induced excitotoxicity at 5 uM by MTT method
Summary of the method: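 Primary cultures of motor cortex neurons from 19-day Sprague-Dawley rat embryos, challenged with glutamate as neurotoxic agent alongside the compound. Cell viability read by MTT reduction, taken as mitochondrial integrity and functional activity, reflecting the number of viable cells. Neuroprotection (NP) reported in %, as mean ± SEM from at least three independent experiments.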

C#CCN[C@@H]1C[C@@H](O)c2ccccc21
Activity [1]: 14.5%
Activity [2]: 23.4%
Activity [3]: 15.2%

C#CCN[C@@H]1C[C@H](O)c2ccccc21
Activity [1]: 46.2%
Activity [2]: 0%
Activity [3]: 0%

C#CCN(CC#C)[C@@H]1C[C@H](O)c2ccccc21
Activity [1]: 17.8%
Activity [2]: -5%
Activity [3]: 0%

C#CCN(CC#C)[C@@H]1C[C@@H](O)c2ccccc21
Activity [1]: 19.6%
Activity [2]: -1%
Activity [3]: -0.5%

C#CCN(CC#C)[C@@H]1C[C@H](OC(C)=O)c2ccccc21
Activity [1]: 18.2%
Activity [2]: 0%
Activity [3]: -1.5%

C#CCN(CC#C)[C@@H]1C[C@@H](OC(C)=O)c2ccccc21
Activity [1]: 12.3%
Activity [2]: 0%
Activity [3]: -0.5%

C#CCN(CC#C)[C@@H]1C[C@H](OC(=O)c2ccccc2)c2ccccc21
Activity [1]: 16.4%
Activity [2]: -5.1%
Activity [3]: 1.6%

C#CCN(CC#C)[C@@H]1C[C@@H](OC(=O)c2ccccc2)c2ccccc21
Activity [1]: -5.8%
Activity [2]: 6.9%
Activity [3]: -1.3%
